Assay outcomes as filed in PubChem BioAssay.
M1 agonist – agonists of M1 muscarinic receptor; B-score at 10 µM; CHO-M1 cells, Fluo-4 calcium fluorescence, agonist mode; hits give high values; AID 626; 3% of 64,000 active;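 active means fluorescence rise, raw or as B-score row- and column-corrected plate score, outside the 99.7% band of its plate's samples, either direction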
RORa activator – activators of human nuclear receptor RORA; 1.5% of 65,000 active; AID 560; activation, % at 10 µM; CHO-K1 Gal4-RORA LBD luciferase reporter, luminescence; percent increase over mock-subtracted basal signal; P35398;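 active means activation above the mean of all tested compounds plus 3 SD, cut at about 49% in these data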;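 further: 0% = DMSO-treated RORA cells and 100% = added signal equal to DMSO minus mock-transfected cells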
S1P3 agonist – agonists of human S1P3 receptor | AID 373 | 0.1% of 60,000 active | activation, % at 4.5 µM | Q99500 | S1P3 NFAT-BLA reporter cells, agonism, FRET ratio; relative to 1 µM S1P, basal subtracted;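 active means activation above the screen-wide mean plus 3 SD, cut at about 4.5% in these data, passing the limit was not always enough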
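Assay system: stable CHO line with human S1P3, Gα16, NFAT-BLA reporter; Detection: FRET β-lactamase substrate fluorescence, excitation 405 nm, 460/535 nm emission ratio, background-subtracted; Read-out: percent activation versus median 1 µM S1P response, basal-subtracted, per plate; Incubation: cells plated overnight, compound 4 h 37 °C, substrate 2 h RT.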
S1P1 ag-PAM – activates or potentiates agonism at human S1P1 receptor; S1P1 CRE-bla cells, forskolin, beta-lactamase FRET, potentiator mode; S1P1 agonist co-added at EC20, 2 nM; 100% = saturating reference agonist, 0% = basal; activation, % at 9.5 µM; P21453; 0.57% of 56,000 active;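 active means activation above a cutoff set at the mean activation of all tested compounds plus 3 SD, cut at about 54% in these data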;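 further: forskolin at 4 µM as EC80 and the EC20 agonist is SEW2871; 100% = SEW2871 at its EC100 plus forskolin at EC80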
M1 antag – M1 muscarinic receptor (rat) antagonism; P08482; CHO-M1 cells, Fluo-4 calcium, ACh EC80 antagonist mode; hits give low values; B-score at 10 µM; 3.4% of 64,000 active;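 active means calcium fluorescence response, raw or row-and-column corrected B-score, differing from the plate sample mean either way at a set confidence level, mostly lower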
Target sequence (P08482 whole entry, looked up): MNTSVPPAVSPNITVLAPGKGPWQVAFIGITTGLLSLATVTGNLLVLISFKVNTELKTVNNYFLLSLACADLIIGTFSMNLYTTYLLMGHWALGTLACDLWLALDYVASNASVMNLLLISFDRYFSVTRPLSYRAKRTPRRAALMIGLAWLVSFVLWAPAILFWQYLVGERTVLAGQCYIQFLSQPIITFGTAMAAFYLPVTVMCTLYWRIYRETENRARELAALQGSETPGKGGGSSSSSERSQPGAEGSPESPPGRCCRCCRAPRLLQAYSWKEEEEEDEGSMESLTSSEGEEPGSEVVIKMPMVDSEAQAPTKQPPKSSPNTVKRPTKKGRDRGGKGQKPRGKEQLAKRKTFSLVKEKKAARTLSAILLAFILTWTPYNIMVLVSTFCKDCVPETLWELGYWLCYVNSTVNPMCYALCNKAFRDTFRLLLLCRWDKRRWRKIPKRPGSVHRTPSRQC
SF1 activator – activators of human nuclear receptor SF-1. Q13285. CHO-K1 Gal4-SF-1 LBD luciferase reporter; % increase over DMSO SF-1-specific signal. activation, % at 10 µM. 1.9% of 65,000 active;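 active means activation above the mean activation of all tested compounds plus 3 SD, cut at about 50% in these data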
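Assay system: CHO-K1 cells co-transfected with Gal4 DBD–human SF-1 LBD, 5xGal4 luciferase reporter; doses: 10 µM only; incubation: 20 h compound exposure at 37 °C after 1 h cell settling; signal: luciferase light emission; evaluation: percent activation versus DMSO; repeats: one test per compound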
M1 antag conf – confirmation of rat M1 muscarinic receptor antagonists; calcium response (max-min fluorescence) at 10 µM; AID 677; 43% of 1,700 active; shares compounds with M1 antag; CHO-M1 cells, Fluo-4 calcium, ACh EC80 antagonism; hits give low values;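 active means calcium response below the same-plate mean of wells given acetylcholine alone at its 80%-effect dose, minus 3 SD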;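 further: raw fluorescence intensity difference in arbitrary instrument units and not normalized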
mGluR4 antag – acts on human mGluR4 in M1 antagonist selectivity test; shares compounds with M1 antag; CHO-mGluR4 calcium flux, Fluo-4 fluorescence, glutamate EC80; hits give low values; fluorescence response (max-min) at 10 µM; 0.9% of 1,700 active; AID 678;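 active means fluorescence response below the plate's average for near-maximal glutamate wells, less 3 SD of those wells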;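 further: raw unnormalized fluorescence span taken in the window right after glutamate addition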
Active calls of the source: *; nt = no result given. This is a sample that favours compounds with a hit; in the whole collection about 8.8% have one here.

SMILES	M1 agonist	RORa activator	S1P3 agonist	S1P1 ag-PAM	M1 antag	SF1 activator	M1 antag conf	mGluR4 antag
COc1ccc(Br)cc1CN1CCCC(C(=O)N2CCCCCC2)C1 (stereo not given)	-1.6	-8	-1	-21	-3.1*	-20	313*	191
COC(=O)C1=CNC=C(C(=O)OC)C1c1ccc(C(=O)OC)cc1	-0.019	-23	0	-35	-3.2*	-6	398*	220
COC(=O)c1cccc(NC(=O)CSc2nnc(C)n2Cc2ccccc2)c1	0.31	0	0	-11	1.2	-7	nt	nt
CC(C)(C)n1ncc2c(=O)n(CC(=O)Nc3ccccc3)cnc21	-0.33	-3	0	-10	0.39	8	nt	nt
COc1ccc(Cl)cc1N(CC(=O)Nc1ccc2c(c1)OCO2)S(C)(=O)=O	-2	-21	-1	-15	0.17	-20	nt	nt
CCn1nnnc1NCc1ccc(N2CCCC2)cc1	-1.2	1	-1	-10	-17*	-12	503*	215
NC(=O)NC(=O)CSc1cccc(C(F)(F)F)c1	-0.28	4	0	2	0.41	-6	nt	nt
O=C(CCC(=O)OCCCC(F)(F)C(F)(F)F)NC1CCCCC1	0.59	-16	0	-12	-8.2*	1	636	233
CCOC(=O)c1cnc2c(C)cccc2c1NCc1ccco1	1.8	nt	nt	nt	-8.3*	nt	321*	249
COc1cc(-c2nc(S(=O)(=O)c3ccc(C)cc3)c(N3CCOCC3)o2)cc(OC)c1OC	0.43	-5	2	-54	-13*	-24	569	183
CCOC(=O)c1cnc2ccccc2c1NCCO	1.3	-7	nt	nt	-2.9*	0	409*	212
CCC(Sc1ncnc2c1nnn2-c1ccc(F)cc1)C(=O)OC (stereo not given)	-0.13	-4	0	-15	-2.8*	19	640	243
O=C(O)CC(NC(=O)COc1ccc(Cl)cc1Cl)C(=O)O (stereo not given)	0.001	3	1	-6	-0.046	-3	nt	nt
CN(CCNC(=O)c1cc2c(=O)n(C)c3ccccc3c2n1C)Cc1ccccc1	0.56	14	-1	-28	-3.8*	17	512	208
COc1cccc(/C(O)=C2/C(=O)C(=O)N(CCCN(C)C)C2c2cccc(Cl)c2)c1 (stereo not given)	-0.25	-4	0	4	0.14	-6	nt	nt
Nc1nc(CN2CCN(c3ccccc3)CC2)nc(N2CCCc3ccccc32)n1	-0.12	-13	1	-9	-3.1*	0	659	252
CC12CN3CC(C)(CN(C1)C3c1ccc(Br)cc1)C2 (stereo not given)	-0.34	-29	-1	-7	-3.7*	18	387*	251
Cc1cc(C(=O)OCC(=O)Nc2ncc(C(F)(F)F)cc2Cl)c(C)o1	-0.071	-7	-2	7	0.8	1	nt	nt
CC(=O)c1ccc(OCC(O)CN2C(C)(C)CC(O)CC2(C)C)cc1 (stereo not given)	0.087	2	0	-26	-3.1*	-4	622	243
Cc1ccc2c(c1)-c1c(cnn1CC(=O)O)CO2	0.31	0	0	-16	-0.54	-15	nt	nt
CC(C)c1nc2oc3c(N4CCNCC4)ncnc3c2c2c1CCC2	-1	26	-1	-37	-2.9*	15	292*	243
COc1ccc(CCN(Cc2cc3cc(C)ccc3[nH]c2=O)C(=O)N2CCCC2)cc1OC	1	10	0	-11	0.5	13	nt	nt
CCOC(=O)N1CCN(C(=O)CN(c2ccccc2OC)S(=O)(=O)c2ccc(C)cc2)CC1	0.014	-6	-1	26	-2.6*	-4	621	250
O=S(=O)(c1ccc(Cl)cc1)N1CCC(N2CCCCCC2)CC1	0.52	-9	-4	11	-4.6*	-3	545	259
CCOC(=O)c1ccc2ncc(C(=O)OCC)c(NCCCN3CCOCC3)c2c1	0.27	14	-2	-7	-4.6*	6	405*	242
SMILES	M1 agonist	RORa activator	S1P3 agonist	S1P1 ag-PAM	M1 antag	SF1 activator	M1 antag conf	mGluR4 antag
CCN(CC)CCCN(C(=O)c1cccs1)c1nc(-c2ccc(OC)cc2)cs1	-1.4	26	1	-14	-5.3*	-1	321*	237
CCCN1C2CCCC1CC(NC(=O)c1ccccc1OCC)C2 (stereo not given)	1	5	0	-6	-3.8*	-1	461*	237
Cc1c(NC(=O)COc2ncnc3ccccc23)c(=O)n(-c2ccccc2)n1C	0.018	8	0	-39	-0.17	2	nt	nt
COc1ccccc1-n1c(CNC(=O)COc2ccccc2)n[nH]c1=S	-0.027	-8	nt	nt	-0.2	19	nt	nt
CSc1nc(N2CCOCC2)c2ccccc2n1	1	-4	0	-15	-0.63	11	nt	nt
CCN1CCN(Cc2nc3c(c(=O)n(C)c(=O)n3C)n2Cc2ccc(Cl)cc2Cl)CC1	-0.61	12	-1	-12	0.78	18	nt	nt
CCn1c(SCC(=O)N2CCN(c3ccc(F)cc3)CC2)nnc1-c1ccncc1	-0.83	-3	-1	-28	0.23	4	nt	nt
CC#CCN(CC#CC)S(=O)(=O)c1ccc(-n2cnnn2)c(OC)c1	1.8	-19	0	-6	0.38	4	nt	nt
O=C(Oc1cccc(Oc2ccccc2)c1)N1CCOCC1	0	-7	-1	-33	0	0	nt	nt
COC(=O)Cn1cc(C(=O)C2CC2)c2ccccc21	0.12	10	0	-18	-1.6*	-4	540	196
O=C(NCc1ccccn1)c1cc(-n2cnnc2)ccc1Cl	-0.23	9	0	-20	0.099	6	nt	nt
COc1cccc(-c2nnc(NC(=O)C3CCCCC3)o2)c1	-0.4	4	-1	-3	-0.087	19	nt	nt
Cc1c(C(=O)N2CCCc3ccccc32)oc2ccc(S(=O)(=O)N3CCOCC3)cc12	0.72	27	0	16	-2.2*	25	614	264
Cc1c(C(=O)NCC2CCCO2)oc2ccc(S(=O)(=O)N3CCCC3)cc12 (stereo not given)	-0.032	5	nt	nt	0.18	21	nt	nt
CN(Cc1ccccc1)C(=O)CSc1nnc(-c2ccco2)n1-c1ccccc1	0.35	3	-1	14	0.99	-16	nt	nt
CCOc1ccccc1C(=O)N(Cc1cccs1)C1CCS(=O)(=O)C1 (stereo not given)	0.2	11	-1	-14	-0.72	1	nt	nt
Cc1c(N(C)C)nc2ccccc2c1N	0.025	-10	-1	-22	-2.3*	-7	610	231
